Measured values from ChEMBL document CHEMBL4699419, “Antileishmanial assessment of isoxazole derivatives against L. donovani” (RSC Med Chem, 2020).

Columns and labels:
Leishmania donovani [1] = assay: Antileishmanial activity against late log phase promastigote stage of Leishmania donovani MHOM/IN/80/Dd8 harboring luciferase reporter gene incubated for 72 hrs by Steady-Glo luminescence assay; format: functional, organism-based
Outline: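 Luciferase-transfected promastigotes kept at 25 ± 1 °C in medium 199 + 10% heat-inactivated FCS + G418 (20 μg ml–1). Late-log cells (5 × 10^5 per well) grown 72 h with graded compound concentrations from DMSO, DMSO dilution controls. Aliquot mixed 1:1 with Steady-Glo, luminescence (RLU) read; % inhibition vs control. IC50 by Probit regression, three independent experiments.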

[2] = Selectivity index, ratio of CC50 for mouse J774.A1 cells to IC50 for amastigote form of Leishmania donovani MHOM/IN/80/Dd8; format: toxicity; details: read-out: Ratio CC50/IC50
Outline: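 Macrophages infected at a 1:10 ratio with stationary promastigotes, then treated 72 h at 37 °C; luminescence read with Steady-Glo. IC50 values from probit analysis.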

[3] = Cytotoxicity against mouse J774A1 cells assessed as reduction in cell viability incubated for 48 hrs by MTT assay; format: cell-based, J774.A1
Outline: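 J774A.1 macrophages, 0.2 × 10^6 per well, incubated overnight at 37 °C in 5% CO2, then exposed to compounds in DMSO for 48 h, with DMSO dilutions as controls. Viability read by MTT formazan at 600 nm. CC50 = 50% viability reduction versus medium-only cells, from probit regression; three independent experiments.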

Leishmania donovani [4] = assay: Antileishmanial activity against Leishmania donovani MHOM/IN/80/Dd8 promastigotes harboring luciferase reporter gene infected in mouse J774 cells assessed as inhibition of amastigote growth incubated for 72 hrs by Steady-Glo luminescence assay; format: functional, organism-based
Outline: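 J774A.1 mouse macrophages (2 × 10^5 per well, RPMI-1640 + 10% FCS, 37 °C CO2) infected after 24 h with stationary-phase luciferase-transgenic promastigotes at 1:10 macrophage:parasite; compounds in complete medium for 72 h at 37 °C. Medium swapped for PBS, Steady-Glo added, luminescence read; % inhibition vs untreated control RLU. IC50 by Probit log dose/response regression, three independent experiments.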

[5] = Leishmania donovani, MHOM/IN/80/Dd8, 72 h, read-out: IC50
[6] = Leishmania donovani, MHOM/IN/80/Dd8, J774, 72 h, read-out: IC50

| SMILES | IC50 (Leishmania donovani [1]; [5]) | selectivity ratio [2] | CC50 at 48 h [3] | IC50 (Leishmania donovani [4]; [6]) | IC50 (Leishmania donovani [1]) | IC50 (Leishmania donovani [4]) |
| --- | --- | --- | --- | --- | --- | --- |
| COC(=O)c1c(NCCCN2CCOCC2)noc1-c1cc2c(cc1[N+](=O)[O-])OCO2 | 27.8 µM | 3.82 | 65 µM | 17 µM |  |  |
| COC(=O)c1c(NCc2ccc(OC)c(OC)c2)noc1-c1ccc([N+](=O)[O-])cc1 |  |  |  |  | Not Active | Not Active |
| COC(=O)c1c(NCc2ccccc2)noc1-c1cc2c(cc1[N+](=O)[O-])OCO2 | > 50 µM |  |  |  |  | Not Active |
| O=C(NCc1ccc(F)cc1)c1c([N+](=O)[O-])noc1-c1ccc([N+](=O)[O-])cc1 |  |  |  |  | Not Active | Not Active |
| COC(=O)c1c(NCCCCNc2ccnc3cc(Cl)ccc23)noc1-c1ccc([N+](=O)[O-])cc1 | 2.85 µM | 73.8 | 136 µM | 1.84 µM |  |  |
| CCN(CC)CCNc1noc(-c2ccc(Cl)cc2Cl)c1C(=O)OC |  |  |  |  | Not Active | Not Active |
| COc1cccc(CNC(=O)c2c([N+](=O)[O-])noc2-c2ccc(Cl)cc2)c1 | 2.79 µM | 20 | 68.5 µM | 3.43 µM |  |  |
| COc1cccc(CNC(=O)c2c([N+](=O)[O-])noc2-c2ccc(Cl)cc2Cl)c1 | 3.02 µM | 5.41 | 61.1 µM | 11.3 µM |  |  |
| COC(=O)c1c(NCCCCNc2ccnc3cc(Cl)ccc23)noc1-c1ccccc1F | 10.6 µM | 3.56 | 70.9 µM | 19.9 µM |  |  |
| O=C(NCc1ccccc1)c1c([N+](=O)[O-])noc1-c1ccc([N+](=O)[O-])cc1 |  |  |  |  | Not Active | Not Active |
| COC(=O)c1c(NCCNc2cc(C(F)(F)F)nc3c(C(F)(F)F)cccc23)noc1-c1ccc([N+](=O)[O-])cc1 | 10.1 µM | 4.03 | 73 µM | 18.1 µM |  |  |
| COC(=O)c1c(NCc2ccc(OC)c(OC)c2)noc1-c1ccc(Cl)cc1Cl | 4.49 µM | 3 | 7.58 µM | 2.37 µM |  |  |
| CC(C)CCNC(=O)c1c([N+](=O)[O-])noc1-c1ccc(Cl)cc1 |  |  |  |  | Not Active | Not Active |
| COC(=O)c1c(NCCCNc2ccnc3cc(Cl)ccc23)noc1-c1ccc([N+](=O)[O-])cc1 | 3.37 µM | 33.9 | 106 µM | 3.14 µM |  |  |
| COC(=O)c1c(NCc2ccc(OC)c(OC)c2)noc1-c1cc2c(cc1[N+](=O)[O-])OCO2 |  |  |  |  | Not Active | Not Active |
| COC(=O)c1c(NCCCNc2ccnc3cc(Cl)ccc23)noc1-c1ccccc1F | 16.8 µM |  |  |  |  | Not Active |
| COc1cccc(CNC(=O)c2c([N+](=O)[O-])noc2-c2ccc([N+](=O)[O-])cc2)c1 |  |  |  |  | Not Active | Not Active |
| COC(=O)c1c(NCc2ccc(C(C)(C)C)cc2)noc1-c1ccc(Cl)cc1Cl | > 50 µM |  |  | > 50 µM |  |  |
| COC(=O)c1c([N+](=O)[O-])noc1-c1ccccc1 | 2.17 µM |  |  |  |  | Not Active |
| O=C(O)c1c([N+](=O)[O-])noc1-c1ccc([N+](=O)[O-])cc1 | 19 µM |  |  |  |  | Not Active |
| O=C(NCc1cccc(Br)c1)c1c([N+](=O)[O-])noc1-c1ccc([N+](=O)[O-])cc1 |  |  |  |  | Not Active | Not Active |
| COC(=O)c1c([N+](=O)[O-])noc1-c1cccc([N+](=O)[O-])c1 | 2.49 µM |  |  |  |  | Not Active |
| COC(=O)c1c(NCc2cccc(OC)c2)noc1-c1ccc([N+](=O)[O-])cc1 |  |  |  |  | Not Active | Not Active |
| O=C(c1c([N+](=O)[O-])noc1-c1ccc(Cl)cc1)N1CCOCC1 |  |  |  |  | Not Active | Not Active |

| SMILES | IC50 (Leishmania donovani [1]; [5]) | selectivity ratio [2] | CC50 at 48 h [3] | IC50 (Leishmania donovani [4]; [6]) | IC50 (Leishmania donovani [1]) | IC50 (Leishmania donovani [4]) |
| --- | --- | --- | --- | --- | --- | --- |
| COC(=O)c1c([N+](=O)[O-])noc1-c1ccccc1[N+](=O)[O-] | 4.01 µM |  |  |  |  | Not Active |
| O=C(Nc1ccccc1)c1c([N+](=O)[O-])noc1-c1ccc([N+](=O)[O-])cc1 |  |  |  |  | Not Active | Not Active |
| O=C(NCCN1CCOCC1)c1c([N+](=O)[O-])noc1-c1ccc(Cl)cc1 |  |  |  |  | Not Active | Not Active |
| COc1ccc(CNC(=O)c2c([N+](=O)[O-])noc2-c2ccc([N+](=O)[O-])cc2)cc1OC | 1.3 µM |  |  |  |  | Nd(Toxic) |
| COC(=O)c1c([N+](=O)[O-])noc1-c1ccc(Cl)c(Cl)c1 | 1.11 µM |  |  |  |  | Not Active |
| COC(=O)c1c([N+](=O)[O-])noc1-c1ccc([N+](=O)[O-])cc1 | 0.67 µM |  |  |  |  | Not Active |
| COC(=O)c1c(NCc2ccc(OC)cc2)noc1-c1ccc([N+](=O)[O-])cc1 |  |  |  |  | Not Active | Not Active |
| COC(=O)c1c(NCCCNc2ccnc3cc(Cl)ccc23)noc1-c1ccccc1[N+](=O)[O-] | 1.98 µM |  |  |  |  | Not Active |
| O=C(NCc1cccc(Cl)c1Cl)c1c([N+](=O)[O-])noc1-c1ccc([N+](=O)[O-])cc1 |  |  |  |  | Not Active | Not Active |
| COC(=O)c1c(NCc2ccc(OC)cc2OC)noc1-c1ccc([N+](=O)[O-])cc1 |  |  |  |  | Not Active | Not Active |
| COC(=O)c1c(NCc2ccc(F)cc2)noc1-c1ccc([N+](=O)[O-])cc1 |  |  |  |  | Not Active | Not Active |
| O=C(NCc1cccc(Br)c1)c1c([N+](=O)[O-])noc1-c1ccc(Cl)cc1 |  |  |  |  | Not Active | Not Active |
| O=C(NCc1ccccc1)c1c([N+](=O)[O-])noc1-c1ccc(Cl)cc1Cl | 1.32 µM |  |  |  |  | Nd(Toxic) |
| COC(=O)c1c(NCc2ccc(OC)cc2OC)noc1-c1cc2c(cc1[N+](=O)[O-])OCO2 |  |  |  |  | Not Active | Not Active |
| COC(=O)c1c([N+](=O)[O-])noc1-c1ccc(Cl)cc1 | 1.79 µM |  |  |  |  | Not Active |
| COC(=O)c1c([N+](=O)[O-])noc1-c1ccc(C(F)(F)F)cc1 | 0.66 µM |  |  |  |  | Not Active |
| COC(=O)c1c([N+](=O)[O-])noc1-c1ccc(F)cc1 | 2.1 µM |  |  |  |  | Not Active |
| CCCNC(=O)c1c([N+](=O)[O-])noc1-c1ccc(Cl)cc1 |  |  |  |  | Not Active | Not Active |
| COC(=O)c1c(NCc2ccc(OC)cc2)noc1-c1cc2c(cc1[N+](=O)[O-])OCO2 |  |  |  |  | Not Active | Not Active |
| CCN(CC)CCNc1noc(-c2cc3c(cc2[N+](=O)[O-])OCO3)c1C(=O)OC |  |  |  |  | Not Active | Not Active |
| COC(=O)c1c([N+](=O)[O-])noc1-c1cccc(-c2cccs2)c1 | 38.4 µM |  |  |  |  | Not Active |
| O=C(O)c1c([N+](=O)[O-])noc1-c1cc2c(cc1[N+](=O)[O-])OCO2 |  |  |  |  | Not Active | Not Active |
| O=C(NCc1ccccc1)c1c([N+](=O)[O-])noc1-c1ccc(Cl)cc1 |  |  |  |  | Not Active | Not Active |
| COC(=O)c1c(NCc2cccc(OC)c2)noc1-c1cc2c(cc1[N+](=O)[O-])OCO2 |  |  |  |  | Not Active | Not Active |
